Series [1] deals with Trypanosoma brucei rhodesiense. Nature of the series: Trypanocidal activity against bloodstream form of Trypanosoma brucei rhodesiense STIB900 infected in NMRI mouse assessed as decrease in parasitemia at 25 mg/kg, po qd administered for 4 days measured once per week until 60 days by microscopic analysis. Type of series: functional, organism-based. Also on record: dose 25 mg/kg. In short, it runs like this: (§1)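 Mice infected with T. b. rhodesiense STIB900 received one dose daily for 4 consecutive days, 4 mice per group. Diamidines were given intraperitoneally and prodrugs orally. The primary endpoint was cures per group: a mouse counted as cured if it survived 60 days post-infection without parasitemia relapse.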

The subject of series [2] is Trypanosoma brucei rhodesiense. Description: Trypanocidal activity against bloodstream form of Trypanosoma brucei rhodesiense STIB900 infected in NMRI mouse assessed as mean survival days at 25 mg/kg, po qd administered for 4 days. In kind it is functional. In short, it runs like this: (§2)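 Mice infected with T. b. rhodesiense STIB900 (acute model) dosed once daily for 4 consecutive days, ip (diamidines) or oral (prodrugs). Cure means survival to 60 days post infection without parasitemia relapse. Mean survival days post infection are averaged over all mice, with cured mice counted as >60 days.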

The subject of series [3] is Trypanosoma brucei rhodesiense. Nature of the series: Trypanocidal activity against bloodstream form of Trypanosoma brucei rhodesiense STIB900 infected in NMRI mouse assessed as decrease in parasitemia at 5 mg/kg, ip qd administered for 4 days measured once per week until 60 days by microscopic analysis. The arrangement: dose 5 mg/kg. Type of series: functional, organism-based. The essentials:
as §1

In series [4] the test system is Trypanosoma brucei rhodesiense. Description: Trypanocidal activity against bloodstream form of Trypanosoma brucei rhodesiense STIB900 infected in NMRI mouse assessed as mean survival days at 5 mg/kg, ip qd administered for 4 days. Type of series: functional. The settings on record: route intraperitoneal. In short, it runs like this:
as §2

The test system of series [5] is Plasmodium falciparum. Nature of the series: Antiplasmodial activity against chloroquine/pyrimethamine-resistant Plasmodium falciparum K1 infected in human red blood cells assessed as [3H]-hypoxanthine incorporation incubated for 48 hrs prior to [3H]-hypoxanthine addition measured after 24 hrs by liquid scintillation counting analysis. Type of series: functional, organism-based.

Series [6] deals with L6. Description: Cytotoxicity against rat L6 cells assessed as cell viability after 70 hrs by Alamar blue assay. Type of series: cell-based. Particulars: L6, 70 h. (Resazurin is reduced to fluorescent resorufin, in cell work by metabolically active cells.)
For series [7], the system named is Trypanosoma brucei rhodesiense. Description: Antitrypanosomal activity against Trypanosoma brucei rhodesiense STIB900 assessed as growth inhibition after 70 hrs by Alamar blue assay. Particulars: STIB900, 70 h. In kind it is functional, organism-based.
The nature of series [8]: Selectivity index, ratio of IC50 for rat L6 cells to IC50 for Trypanosoma brucei rhodesiense STIB900. In kind it is toxicity, cell-based. The settings on record: read-out: Ratio IC50. The essentials:
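Ratio of IC50 in L6 rat myoblast cytotoxicity assay to IC50 against T. b. rhodesiense STIB900; each IC50 is the mean of two independent assays.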

A short description of series [9]: Selectivity index, ratio of IC50 for rat L6 cells to IC50 for chloroquine/pyrimethamine-resistant Plasmodium falciparum K1 infected in human red blood cells. In kind it is toxicity, cell-based. Particulars: read-out: Ratio IC50. The essentials: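 Ratio of IC50 in L6 rat myoblast cytotoxicity assay to IC50 against P. falciparum K1; each IC50 is the mean of two independent assays.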

The structures appear in SMILES notation. Active and inactive are the calls of the source. The calls are words filed in the database; no cut-off is given here. Some results are limits rather than exact numbers.

Turning to `COc1cc(/C(N)=N/O)ccc1-c1cc(-c2ccc(/C(N)=N/O)cc2OC)on1.Cl.Cl`, in [1], the result was inactive. Moreover, the MSD in series [2] was determined as 12 days.
Take `COc1ccc(C(=N)N)cc1-c1cc(-c2ccc(C(=N)N)cc2[N+](=O)[O-])no1.Cl.Cl`: in series [3], the result was Active. In [4], the MSD was over 60 days.
A word on the IC50: it is the midpoint of a concentration-inhibition curve. For `C[C@@H]1CC[C@H]2[C@@H](C)C(=O)O[C@@H]3O[C@@]4(C)CC[C@@H]1[C@]32OO4` [ARTEMISININ], the figures for the IC50 in series [5] and in series [6] were 4 nM and over 180000 nM, respectively.
`Cl.Cl.N=C(N)c1ccc(-c2cc(-c3ccc(C(=N)N)cc3[N+](=O)[O-])on2)cc1`: the MSD in series [4] is over 53.75 days.
Regarding `Cl.Cl.N=C(N)c1cccc(-c2cc(-c3ccc(C(=N)N)nc3)no2)c1`, the 50% inhibitory concentration (IC50) came to 1.8 nM in series [7], 0.5 nM in [5] and 2080 nM in series [6]. Also, the result in series [3] was Active. The selectivity ratio came out at 1120 in [8] and 3800 in series [9]. The MSD in series [4] was over 60 days.
Regarding `COc1cc(/C(N)=N/O)ccc1-c1cc(-c2cccc(/C(N)=N/O)c2)no1.Cl.Cl`, the outcome in [1] was inactive. In addition, in [2], the MSD worked out at 8 days.
For `N=C(N)c1cccc(-c2cc(-c3cc(C(=N)N)ccn3)no2)c1`, the IC50 turned out to be 492 nM in series [7], 15 nM in series [5] and 130000 nM in series [6]. Also, the selectivity ratio in series [8] came out at 265; in [9], 8700.
Take `Cl.Cl.N=C(N)c1ccc(-c2cc(-c3ccc(C(=N)N)cc3)on2)cc1`: the MSD in series [4] is over 60 days.
Take `Cl.Cl.Cl.N/C(=N\O)c1ccc(-c2cc(-c3ccc(/C(N)=N/O)cc3Cl)on2)cc1`: in [1], the result was inactive. Besides, in series [2], the MSD is over 36.5 days.
Take `Cl.Cl.N=C(N)c1cccc(-c2cc(-c3ccc(C(=N)N)nc3)on2)c1`: the IC50 is 3.7 nM in [7], 1.1 nM in series [5] and 1400 nM in series [6]. Also, in series [3], the result was inactive. Further, the selectivity ratio in [8] came to 379; in series [9], 1290. Besides, in series [4], the MSD was over 41.75 days.
On to `N=C(N)c1ccc(-c2cc(-c3cc(C(=N)N)ccn3)no2)nc1`, for which the IC50 in series [7] was 1670 nM; in series [5] it was 7.4 nM; in series [6] it was over 180000 nM. The selectivity ratio in [8] is over 180; in series [9], over 2430.
As to `CO/N=C(\N)c1cccc(-c2cc(-c3ccc(/C(N)=N/OC)cc3Cl)on2)c1.Cl.Cl.Cl`, the result in series [1] was inactive. Further, in series [2], the MSD came out at 14 days.
`N=C(N)c1cccc(-c2cc(-c3cc(C(=N)N)ccn3)on2)c1`: the IC50 in [7] is 183 nM; in series [5], 24.9 nM; in series [6] it was over 180000 nM. The figures for the selectivity ratio in [8] and in series [9] were over 986 and over 7230, respectively.
For the compound `N=C(N)c1cncc(-c2cc(-c3cccc(C(=N)N)c3)on2)c1`, the IC50 in series [7] was 583 nM; in [5], 18 nM; in series [6], over 180000 nM. The selectivity ratio in series [8] is over 309; in series [9] it was over 10000.
Consider `Cl.Cl.N=C(N)c1ccc(-c2cc(-c3ccc(C(=N)N)cn3)no2)cc1`, for which the IC50 in series [7] stood at 50.5 nM; in series [5], 16.7 nM; in series [6] it was 46200 nM. Further, the selectivity ratio in series [8] stood at 915; in series [9] it was 2770. The MSD in series [4] was over 52.75 days.
In the case of `Cl.Cl.N=C(N)c1ccc(-c2cc(-c3ccc(C(=N)N)cc3[N+](=O)[O-])no2)cc1`, the MSD in series [4] was over 51.25 days.
With `CO/N=C(\N)c1cccc(-c2cc(-c3ccc(/C(N)=N/OC)cc3OC)no2)c1.Cl.Cl`, the MSD in series [2] was over 50 days.
For the compound `COc1cc(C(=N)N)ccc1-c1cc(-c2ccc(C(=N)N)cc2)on1.Cl.Cl`, in series [3], the outcome was Active. Further, in series [4], the MSD was over 60 days.
For `N=C(N)c1ccc(-c2cc(-c3cc(C(=N)N)ccn3)on2)nc1`, the IC50 in [7] was 3380 nM; in series [5], 142 nM; in series [6], over 180000 nM. In addition, the selectivity ratio in [8] is over 53; in series [9], over 1260.
Turning to `COc1cc(/C(N)=N/O)ccc1-c1cc(-c2ccc(/C(N)=N/O)cc2)on1.Cl.Cl`, the MSD in series [2] was over 42 days.
On to `Cl.Cl.N=C(N)c1ccc(-c2cc(-c3cncc(C(=N)N)c3)on2)cc1`, for which the IC50 in series [7] was 14.4 nM; in [5], 18.9 nM; in [6], 4370 nM. For the same compound, the values for the selectivity ratio in series [8] and in series [9] were 302 and 231, respectively. Further, the MSD in [4] was over 54.5 days.
Turning to `Cl.Cl.Cl.N=C(N)c1ccc(-c2cc(-c3ccc(C(=N)N)cc3Cl)on2)cc1`, the result in series [3] was inactive. In addition, in series [4], the MSD is over 31 days.
For the compound `Cl.Cl.Cl.N=C(N)c1cccc(-c2cc(-c3ccc(C(=N)N)cc3Cl)no2)c1`, in series [3], the outcome was inactive. Moreover, the MSD in series [4] was 24 days.
For `Cl.Cl.N=C(N)c1ccc(-c2cc(-c3cc(C(=N)N)ccn3)on2)cc1`, the half-maximal inhibitory concentration (IC50) worked out at 64.3 nM in [7], 58 nM in [5] and 149000 nM in series [6]. The outcome in [3] was inactive. The selectivity ratio in series [8] turned out to be 2320; in [9], 2570. Moreover, the MSD in [4] came out at 28.5 days.
In the case of `Cl.Cl.Cl.N=C(N)c1cccc(-c2cc(-c3cc(C(=N)N)ccc3Cl)no2)c1`, in series [3], the result was inactive. For the same compound, the MSD in series [4] turned out to be 22.25 days.
Consider `Cl.Cl.N=C(N)c1ccc(-c2cc(-c3ccc(C(=N)N)nc3)on2)cc1`, for which the IC50 worked out at 2.7 nM in [7], 1.7 nM in series [5] and 1760 nM in series [6]. Further, the selectivity ratio in series [8] was determined as 643; in series [9], 1050. Moreover, the MSD in series [4] was over 57.25 days.
In the case of `N=C(N)c1ccnc(-c2cc(-c3cc(C(=N)N)ccn3)on2)c1`, the IC50 was 5710 nM in series [7], 327 nM in [5] and over 180000 nM in series [6]. Besides, the selectivity ratio in series [8] is over 32; in series [9], over 550.
Take `Cl.Cl.N=C(N)c1ccc(-c2cc(-c3cccc(C(=N)N)c3)no2)nc1`: the results for the IC50 in series [7], in [5] and in series [6] were 7.2 nM, 4.1 nM and 115000 nM, respectively. Further, in series [3], the outcome was inactive. Further, the results for the selectivity ratio in [8] and in [9] were 15900 and 27800, respectively. For the same compound, the MSD in [4] was over 38.75 days.
For the compound `N=C(N)c1cncc(-c2cc(-c3cncc(C(=N)N)c3)on2)c1`, the IC50 in series [7] is 6120 nM; in [5], 144 nM; in [6], over 180000 nM. Moreover, the values for the selectivity ratio in series [8] and in series [9] were over 29 and over 1250, respectively.
On to `CO/N=C(\N)c1ccc(-c2cc(-c3ccc(/C(N)=N/OC)cc3)on2)cc1.Cl.Cl`, for which the MSD in [2] was over 42.25 days.
Turning to `N=C(N)c1ccc(-c2cc(-c3ccc(C(=N)N)cn3)on2)nc1`, the IC50 in [7] was 596 nM; in series [5], 134 nM; in series [6], over 180000 nM. The selectivity ratio in [8] was over 302; in series [9], over 1350.
With `CO/N=C(\N)c1ccc(-c2cc(-c3cc(/C(N)=N/OC)ccc3OC)no2)cc1.Cl.Cl`, the MSD in [2] was over 37.25 days.
Take `Cl.Cl.Cl.N=C(N)c1ccc(-c2cc(-c3ccc(C(=N)N)cc3Cl)no2)cc1`: in series [3], the outcome was inactive. For the same compound, in series [4], the MSD turned out to be 28 days.
In the case of `COc1cc(C(=N)N)ccc1-c1cc(-c2ccc(C(=N)N)cc2OC)on1.Cl.Cl`, in series [3], the result was Active. Further, the MSD in [4] was over 60 days.
As for `Cl.Cl.Cl.N=C(N)c1cccc(-c2cc(-c3cc(C(=N)N)ccc3Cl)on2)c1`, the result in series [3] was inactive. Further, in [4], the MSD was found to be 25 days.
With `Nc1nc(N)nc(Nc2ccc([As]3SCC(CO)S3)cc2)n1` (stereo not given), the result in series [3] was Active.
On to `Cl.Cl.N=C(N)c1ccc(-c2cc(-c3ccc(C(=N)N)cn3)on2)cc1`, for which the IC50 in series [7] turned out to be 12.1 nM; in series [5], 9.6 nM; in [6], 35900 nM. For the same compound, the selectivity ratio in series [8] turned out to be 2970; in [9], 3750. Also, in series [4], the MSD was over 44 days.
Turning to `Cl.Cl.N=C(N)c1cccc(-c2cc(-c3cncc(C(=N)N)c3)on2)c1`, the IC50 was 207 nM in series [7], 21.7 nM in series [5] and over 180000 nM in series [6]. In addition, the result in [3] was inactive. For the same compound, the selectivity ratio is over 964 in series [8] and over 9170 in series [9]. The MSD in series [4] was determined as 21.75 days.
In the case of `COc1cc(C(=N)N)ccc1-c1cc(-c2cc(C(=N)N)ccc2OC)on1.Cl.Cl`, in series [3], the result was Active. The MSD in [4] was over 60 days.

Values taken from ChEMBL document CHEMBL3102749, “Antiprotozoal activity of dicationic 3,5-diphenylisoxazoles, their prodrugs and aza-analogues” (Bioorg Med Chem, 2014).
